Experimental findings from ChEMBL document CHEMBL3526003, “Pharmacokinetics of the monohydroxy derivative of oxcarbazepine and its enantiomers after a single intravenous dose given as racemate compared with a single oral dose of oxcarbazepine” (Drug Metab Dispos, 2011) are described below.

Series [1] can be described thus: AUC (0 to 32/48 hrs) in human treated with oxcarbazepine at 300 mg, po administered as one-film coated tablet by high-performance liquid chromatography. The note with it: plasma. It is filed as ADME, organism-based. The procedure, abridged:
(§1)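 Healthy adults (6 male, 6 female), single 300 mg film-coated tablet by mouth, fasting, in a randomized two-way crossover with at least one week of washout. Venous heparinized blood was drawn at 0–72 h. Plasma was separated at 2200 g and stored at -80 °C. Non-enantioselective and enantioselective HPLC were used. Cmax/tmax were the observed peak; AUC was by linear trapezoidal rule.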

The nature of series [2]: Drug excretion in human urine assessed as total amount of drug eliminated treated with oxcarbazepine at 300 mg, po administered as one-film coated tablet by high-performance liquid chromatography. The class given is ADME, organism-based. The note with it: read-out: Ae. The gist of the method: (§2)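 300 mg oral tablet given to 12 healthy adults. Urine was collected in fractions up to 72 h and kept at 2–8 °C, then frozen at -20 °C. Analytes were measured by HPLC before and after β-glucuronidase hydrolysis (pH 6.7, 37 °C, about 15 h). Renal clearance was Ae/plasma AUC. Urinary terminal half-life came from log-linear slopes between 4–18 h and 40–64 h.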

Series [3] can be described thus: Renal clearance in human treated with oxcarbazepine at 300 mg, po administered as one-film coated tablet by high-performance liquid chromatography. The note with it: in vivo. It is filed as ADME, organism-based, Kidney. The gist of the method:
as §2

The nature of series [4]: Terminal half life in human urine treated with oxcarbazepine at 300 mg, po administered as one-film coated tablet by high-performance liquid chromatography. It is filed as ADME, organism-based. The note with it: read-out: beta t1/2 (converted). The gist of the method:
as §2

A short description of series [5]: Renal clearance in human treated with monohydroxy derivative of OXC at 250 mg, iv administered as infusion over 30 mins by high-performance liquid chromatography. It is filed as ADME, organism-based, Kidney. The note with it: in vivo. The gist of the method: (§3)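 250 mg racemic MHD infused intravenously over 30 min to 12 healthy adults. Plasma was drawn at 0 to 30 min and up to 72 h, and urine was fractionated to 72 h. Enantioselective HPLC was used. Renal clearance was Ae/AUC; Vss was CL_T·MRT (AUMC/AUC). Urinary half-life came from log-linear slopes between 4–18 h and 40–64 h.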

The nature of series [6]: Apparent terminal half life in human plasma treated with monohydroxy derivative of OXC at 250 mg, iv administered as infusion over 30 mins by high-performance liquid chromatography. It is filed as ADME, organism-based. The following applies: read-out: betat1/2(app) (converted). The procedure, abridged: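 Healthy adult volunteers (6 male, 6 female), randomized two-way crossover with at least one week washout; single 250 mg racemic MHD infused i.v. over 30 min. Heparinized plasma sampled 0–30 min then 1–72 h after start of infusion, stored -80 C; enantiomers quantified by enantioselective HPLC.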

The nature of series [7]: Volume of distribution at steady state in human treated with monohydroxy derivative of OXC at 250 mg, iv administered as infusion over 30 mins by high-performance liquid chromatography. The class given is ADME, organism-based. The following applies: in vivo, read-out: Vdss. The gist of the method: as §3
Series [8] is described as follows: Cmax in human treated with oxcarbazepine at 300 mg, po administered as one-film coated tablet by high-performance liquid chromatography. The following applies: in vivo. The arrangement: dose 300 mg, route oral. The class given is ADME, organism-based. The procedure, abridged:
as §1

Series [9] in a line: AUC (0 to 72 hrs) in human treated with monohydroxy derivative of OXC at 150 mg, iv administered as single dose by high-performance liquid chromatography. It is filed as ADME, organism-based. On the set-up: dose 150 mg, time < 72 hr, route intravenous. The note with it: plasma. The gist of the method: (§4)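 Pilot ascending-dose study: one healthy subject per level received 150, 200 or 250 mg racemic MHD intravenously as a single dose. Plasma was sampled to 72 h and assayed by non-enantioselective and enantioselective HPLC. AUC(0-72h) was computed by the linear trapezoidal method.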

Series [10] in a line: AUC (0 to 72 hrs) in human treated with monohydroxy derivative of OXC at 200 mg, iv administered as single dose by high-performance liquid chromatography. It is filed as ADME, organism-based. The following applies: plasma. On the set-up: time < 72 hr, dose 200 mg, route intravenous. The gist of the method: as §4
Series [11] in a line: AUC (0 to 72 hrs) in human treated with monohydroxy derivative of OXC at 250 mg, iv administered as single dose by high-performance liquid chromatography. The class given is ADME, organism-based. On the set-up: dose 250 mg, time < 72 hr, route intravenous. The following applies: plasma. The gist of the method: as §4
Series [12] is described as follows: Total plasma clearance in human treated with monohydroxy derivative of OXC at 150 mg, iv administered as single dose by high-performance liquid chromatography. The class given is ADME, organism-based. The gist of the method: (§5)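 Pilot study: single intravenous racemic MHD at 150, 200 or 250 mg, one subject per dose. Plasma was sampled to 72 h and analysed by HPLC. Total plasma clearance was computed as Dose/AUC, with AUC from the linear trapezoidal rule.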

The nature of series [13]: Total plasma clearance in human treated with monohydroxy derivative of OXC at 200 mg, iv administered as single dose by high-performance liquid chromatography. It is filed as ADME, organism-based. The procedure, abridged:
as §5

The nature of series [14]: Total plasma clearance in human treated with monohydroxy derivative of OXC at 250 mg, iv administered as single dose by high-performance liquid chromatography. It is filed as ADME, organism-based. The gist of the method:
as §5

The nature of series [15]: AUC in human at 250 mg, iv administered as infusion over 30 mins by non-enantiospecific assay based high-performance liquid chromatography. It is filed as ADME, organism-based. On the set-up: time < 0.5 hr, dose 250 mg, route intravenous. The note with it: plasma. The procedure, abridged:
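Crossover of 12 healthy adults: 250 mg racemic MHD infused intravenously over 30 min versus a 300 mg oral tablet, with at least one week of washout. Plasma MHD was measured by non-enantioselective HPLC-UV at 210 nm after C18 solid-phase extraction (LOQ 0.1 µmol/L). Bioavailability f was the dose-corrected ratio of oral to intravenous AUC.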

Series [16] is described as follows: AUC (0 to 72 hrs) in human at 150 mg, iv administered as single dose by high-performance liquid chromatography. It is filed as ADME, organism-based. On the set-up: dose 150 mg, time < 72 hr, route intravenous. The following applies: plasma. The gist of the method:
as §4

Series [17] can be described thus: AUC (0 to 72 hrs) in human at 200 mg, iv administered as single dose by high-performance liquid chromatography. The following applies: plasma. It is filed as ADME, organism-based. The arrangement: dose 200 mg, time < 72 hr, route intravenous. The procedure, abridged:
as §4

Series [18] in a line: AUC (0 to 72 hrs) in human at 250 mg, iv administered as single dose by high-performance liquid chromatography. The class given is ADME, organism-based. The arrangement: dose 250 mg, time < 72 hr, route intravenous. The following applies: plasma. The gist of the method:
as §4

Series [19] in a line: Drug excretion in human urine assessed as total amount of drug eliminated at 150 mg, iv administered as single dose measured for 72 hrs post-dose by high-performance liquid chromatography. The note with it: read-out: Ae. It is filed as ADME, organism-based. The gist of the method: (§6)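 Pilot ascending-dose study: one subject per level received single intravenous racemic MHD (150, 200, 250 mg). Urine was pooled 0–72 h, and unchanged drug was measured by HPLC as percent of dose excreted. Renal clearance was the amount excreted unchanged divided by plasma AUC.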

The nature of series [20]: Drug excretion in human urine assessed as total amount of drug eliminated at 200 mg, iv administered as single dose measured for 72 hrs post-dose by high-performance liquid chromatography. The following applies: read-out: Ae. It is filed as ADME, organism-based. The procedure, abridged:
as §6

A short description of series [21]: Drug excretion in human urine assessed as total amount of drug eliminated at 250 mg, iv administered as single dose measured for 72 hrs post-dose by high-performance liquid chromatography. The class given is ADME, organism-based. The following applies: read-out: Ae. The procedure, abridged:
as §6

Series [22] in a line: Total plasma clearance in human at 150 mg, iv administered as single dose by high-performance liquid chromatography. It is filed as ADME, organism-based. The gist of the method:
as §5

A short description of series [23]: Total plasma clearance in human at 200 mg, iv administered as single dose by high-performance liquid chromatography. The class given is ADME, organism-based. The procedure, abridged: as §5
Series [24] can be described thus: Total plasma clearance in human at 250 mg, iv administered as single dose by high-performance liquid chromatography. It is filed as ADME, organism-based. The procedure, abridged:
as §5

Series [25] in a line: Renal clearance in human at 150 mg, iv administered as single dose by high-performance liquid chromatography. The class given is ADME, organism-based, Kidney. The following applies: in vivo. The procedure, abridged:
as §6

Series [26] can be described thus: Renal clearance in human at 200 mg, iv administered as single dose by high-performance liquid chromatography. It is filed as ADME, organism-based, Kidney. The following applies: in vivo. The gist of the method: as §6
Series [27] can be described thus: Renal clearance in human at 250 mg, iv administered as single dose by high-performance liquid chromatography. It is filed as ADME, organism-based, Kidney. The note with it: in vivo. The gist of the method:
as §6

The nature of series [28]: Terminal half life in human urine treated with monohydroxy derivative of OXC at 250 mg, iv administered as infusion over 30 mins by high-performance liquid chromatography. The following applies: read-out: beta t1/2 (converted). The class given is ADME, organism-based. The gist of the method:
as §3

The term AUC denotes concentration integrated over time. What is called Cmax is the peak of the concentration-time curve. For orientation: AUC(0-t) means exposure summed from dosing to a finite time, without extrapolation to infinity. A word on the clearance: it is the volume of plasma or blood freed of the substance per unit of time. Read a low clearance as inefficient removal. As to `NC(=O)N1c2ccccc2C[C@H](O)c2ccccc21` [ESLICARBAZEPINE], the exposure (AUC) at 48 h in [1] came out at 241 µM·h. In addition, in series [2], the dose excreted was determined as 21.8%. This compound showed a CL renal in series [3] of 18.3 mL/min. For the same compound, the half-life was 8.5 h in series [4] and 10.6 h in [6]. This compound also had a CL renal at 0.5 h in [5] of 15 mL/min. The Vd in series [7] worked out at 45.9 L. Further, in [8], the Cmax was 11 µM. The exposure AUC(0-t) at 72 h in series [9] worked out at 69 µM·h; in series [10], 92.2 µM·h; in series [11] it was 192 µM·h. In addition, the clearance in series [12] was 71.2 mL/min; in [13], 71.2 mL/min; in series [14] it was 42.7 mL/min.
On to `NC(=O)N1c2ccccc2CC(O)c2ccccc21` (racemic) [LICARBAZEPINE], for which the exposure (AUC) at 0.5 h in series [15] came to 261 µM·h. In addition, the values for the exposure AUC(0-t) at 72 h in series [16], in [17] and in series [18] were 109 µM·h, 142 µM·h and 280 µM·h, respectively. Also, the dose excreted at 72 h in series [19] turned out to be 24.3%; in series [20], 30.7%; in [21], 42.8%. The clearance is 90 mL/min in series [22], 92 mL/min in [23] and 58.5 mL/min in [24]. Besides, the CL renal in series [25] was 21.8 mL/min; in series [26], 28.3 mL/min; in [27] it was 25 mL/min.
Consider `NC(=O)N1c2ccccc2C[C@@H](O[C@@H]2O[C@H](C(=O)O)[C@@H](O)[C@H](O)[C@H]2O)c2ccccc21`, for which the dose excreted in series [2] was 5.62%. In addition, the half-life in series [4] was 10.3 h; in series [28], 14.2 h.
For `NC(=O)N1c2ccccc2C[C@H](O[C@@H]2O[C@H](C(=O)O)[C@@H](O)[C@H](O)[C@H]2O)c2ccccc21` the same measures were 38.8%, 10.8 h and 9.9 h.
